Experimental data as given in ChEMBL document CHEMBL4251664, “Biocompatible Boron-Containing Prodrugs of Belinostat for the Potential Treatment of Solid Tumors” (ACS Med Chem Lett, 2018).
Activity calls are given as the source filed them. The rule behind the calls is not given here.

Tests used:
MCF7 [1] = assay: Antitumor activity against human MCF7 cells implanted in ovariectomized nu/nu mouse assessed as tumor volume at 10 mg/kg, sc administered once daily for 22 days measured post last dose (reference value: 869 +/- 173 mm3); type: functional
HeLa [2] = assay: Prodrug conversion in human HeLa cells assessed as (E)-4-((3-(3-(N-phenylsulfamoyl)phenyl)acrylamidooxy)methyl)phenylboronic acid level after 3 days by UHPLC-MS/MS analysis; type: ADME, cell-based; conditions: 72 h
In short: (§1)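 MDA-MB-231 or HeLa cells were incubated with the pinacol boronate prodrug, and culture medium was sampled daily from day 1 to day 6. The prodrug, boronic acid forms and belinostat were separated, identified and quantified by HPLC coupled to an Orbitrap mass spectrometer. Results are in ng/mL as mean ± SEM of triplicate experiments.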

HeLa [3] = assay: Prodrug conversion in human HeLa cells assessed as belinostat level after 6 days by UHPLC-MS/MS analysis; type: ADME, cell-based; conditions: 144 h; in short: as §1
MCF7 [4] = assay: Antitumor activity against human MCF7 cells implanted in ovariectomized nu/nu mouse assessed as tumor remission at 10 mg/kg, sc administered once daily for 22 days measured at 1 day interval for 3 weeks during compound dosing; type: functional, organism-based
HeLa [5] = assay: Prodrug conversion in human HeLa cells assessed as (E)-4-((3-(3-(N-phenylsulfamoyl)phenyl)acrylamidooxy)methyl)phenylboronic acid level after 6 days by UHPLC-MS/MS analysis; type: ADME, cell-based; conditions: 144 h; in short: as §1
[6] = Drug uptake in tumor of ovariectomized nu/nu mouse implanted with human MCF7 cells assessed as belinostat level at 10 mg/kg, sc administered once daily for 22 days measured post last dose by HPLC-MS/MS analysis; type: ADME, organism-based, Neoplasm; conditions: in vivo, 528 h
In short: (§2)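 After 22 days of 10 mg/kg/day subcutaneous dosing in MCF-7 xenograft mice, animals were sacrificed. Tumours were excised, homogenized and extracted, then analysed by HPLC–MS/MS for belinostat and the free boronic acid. Results are expressed as ng/g tissue.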

MDA-MB-231 [7] = assay: Prodrug conversion in human MDA-MB-231 cells assessed as belinostat level after 1 day by UHPLC-MS/MS analysis; type: ADME, cell-based; conditions: mda-mb-231, 24 h; in short: as §1
MDA-MB-231 [8] = assay: Prodrug conversion in human MDA-MB-231 cells assessed as belinostat level after 6 days by UHPLC-MS/MS analysis; type: ADME, cell-based; conditions: mda-mb-231, 144 h; in short: as §1
HeLa [9] = assay: Prodrug conversion in human HeLa cells assessed as (E)-4-((3-(3-(N-phenylsulfamoyl)phenyl)acrylamidooxy)methyl)phenylboronic acid level after 2 days by UHPLC-MS/MS analysis; type: ADME, cell-based; conditions: 48 h; in short: as §1
MDA-MB-231 [10] = assay: Antiproliferative activity against human MDA-MB-231 cells after 72 hrs by resazurin dye based fluorescence assay; type: functional, cell-based; conditions: MDA-MB-231, 72 h
A549 = assay: Antiproliferative activity against human A549 cells after 72 hrs by resazurin dye based fluorescence assay; type: functional, cell-based; conditions: A549, 72 h
MCF7 [11] = assay: Antitumor activity against human MCF7 cells implanted in ovariectomized nu/nu mouse assessed as tumor growth inhibition at 10 mg/kg, sc administered once daily for 22 days measured post last dose relative to control; type: functional; conditions: 528 h, read-out: TGI
MDA-MB-231 [12] = assay: Prodrug conversion in human MDA-MB-231 cells assessed as belinostat level after 3 days by UHPLC-MS/MS analysis; type: ADME, cell-based; conditions: mda-mb-231, 72 h; in short: as §1
Histone deacetylase 8 = target: T1, Histone deacetylase 8 (Homo sapiens, UniProt Q9BY41); assay: Inhibition of human HDAC8 using RHK(Ac)K(Ac)AMC as substrate
T1 sequence (Q9BY41 whole entry): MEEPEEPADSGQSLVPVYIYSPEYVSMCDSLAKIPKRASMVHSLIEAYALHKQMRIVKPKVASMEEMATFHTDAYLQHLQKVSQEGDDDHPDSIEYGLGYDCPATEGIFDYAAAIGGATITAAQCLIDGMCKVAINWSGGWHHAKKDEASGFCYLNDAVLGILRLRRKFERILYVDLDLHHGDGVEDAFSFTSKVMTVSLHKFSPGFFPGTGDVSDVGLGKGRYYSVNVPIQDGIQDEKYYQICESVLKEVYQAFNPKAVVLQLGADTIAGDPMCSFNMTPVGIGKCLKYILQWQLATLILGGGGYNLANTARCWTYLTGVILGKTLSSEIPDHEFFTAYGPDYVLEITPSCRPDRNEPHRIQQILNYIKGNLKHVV

MDA-MB-231 [13] = assay: Prodrug conversion in human MDA-MB-231 cells assessed as (E)-4-((3-(3-(N-phenylsulfamoyl)phenyl)acrylamidooxy)methyl)phenylboronic acid level after 4 days by UHPLC-MS/MS analysis; type: ADME, cell-based; conditions: mda-mb-231, 96 h; in short: as §1
MCF-10A = assay: Cytotoxicity against human MCF10A cells assessed as reduction in cell proliferation at 10 uM after 72 hrs by resazurin dye based fluorescence assay
Histone deacetylase = assay: Inhibition of HDAC in human cell lysates using fluoro-substrate peptide/fluoro-deacetylated peptide as substrate incubated for 20 mins measured at 1 to 2 mins interval for 30 to 60 mins by fluorescence assay; type: protein assay
HeLa [14] = assay: Prodrug conversion in human HeLa cells assessed as (E)-4-((3-(3-(N-phenylsulfamoyl)phenyl)acrylamidooxy)methyl)phenylboronic acid level after 4 days by UHPLC-MS/MS analysis; type: ADME, cell-based; conditions: 96 h; in short: as §1
MDA-MB-231 [15] = assay: Prodrug conversion in human MDA-MB-231 cells assessed as (E)-4-((3-(3-(N-phenylsulfamoyl)phenyl)acrylamidooxy)methyl)phenylboronic acid level after 2 days by UHPLC-MS/MS analysis; type: ADME, cell-based; conditions: mda-mb-231, 48 h; in short: as §1
NCI-H460 = assay: Antiproliferative activity against human NCI-H460 cells after 72 hrs by resazurin dye based fluorescence assay; type: functional, cell-based; conditions: NCI-H460, 72 h
HeLa [16] = assay: Prodrug conversion in human HeLa cells assessed as belinostat level after 5 days by UHPLC-MS/MS analysis; type: ADME, cell-based; conditions: 120 h; in short: as §1
HeLa [17] = assay: Prodrug conversion in human HeLa cells assessed as (E)-4-((3-(3-(N-phenylsulfamoyl)phenyl)acrylamidooxy)methyl)phenylboronic acid level after 5 days by UHPLC-MS/MS analysis; type: ADME, cell-based; conditions: 120 h; in short: as §1
MCF7 [18] = assay: Antitumor activity against human MCF7 cells implanted in ovariectomized nu/nu mouse assessed as tumor volume at 10 mg/kg, sc administered once daily for 22 days measured post last dose relative to control; type: functional
HeLa [19] = assay: Prodrug conversion in human HeLa cells assessed as belinostat level after 4 days by UHPLC-MS/MS analysis; type: ADME, cell-based; conditions: 96 h; in short: as §1
MCF7 [20] = assay: Antiproliferative activity against human MCF7 cells after 72 hrs by resazurin dye based fluorescence assay; type: functional, cell-based; conditions: MCF7, 72 h
MDA-MB-231 [21] = assay: Prodrug conversion in human MDA-MB-231 cells assessed as belinostat level after 4 days by UHPLC-MS/MS analysis; type: ADME, cell-based; conditions: mda-mb-231, 96 h; in short: as §1
MDA-MB-231 [22] = assay: Prodrug conversion in human MDA-MB-231 cells assessed as belinostat level after 2 days by UHPLC-MS/MS analysis; type: ADME, cell-based; conditions: mda-mb-231, 48 h; in short: as §1
[23] = Drug uptake in tumor of ovariectomized nu/nu mouse implanted with human MCF7 cells assessed as (E)-4-((3-(3-(N-phenylsulfamoyl)phenyl)acrylamidooxy)methyl)phenylboronic acid level at 10 mg/kg, sc administered once daily for 22 days measured post last dose by HPLC-MS/MS analysis; type: ADME, organism-based, Neoplasm; conditions: in vivo, 528 h; in short: as §2
HeLa [24] = assay: Prodrug conversion in human HeLa cells assessed as belinostat level after 1 day by UHPLC-MS/MS analysis; type: ADME, cell-based; conditions: 24 h; in short: as §1
HeLa [25] = assay: Prodrug conversion in human HeLa cells assessed as belinostat level after 2 days by UHPLC-MS/MS analysis; type: ADME, cell-based; conditions: 48 h; in short: as §1

- Drug metabolism (HeLa [2]): 144.9 ng/mL
- Drug metabolism (HeLa [3]): 3.8 ng/mL
- Drug metabolism (HeLa [5]): 49.6 ng/mL
- Drug uptake [6]: 57 ng/g
- Drug metabolism (MDA-MB-231 [7]): 30.7 ng/mL
- Drug metabolism (MDA-MB-231 [8]): 27.8 ng/mL
- Drug metabolism (HeLa [9]): 147.4 ng/mL
- IC50 (MDA-MB-231 [10]): 0.303 µM
- IC50 (A549): 0.453 µM
- Drug metabolism (MDA-MB-231 [12]): 20.3 ng/mL
- EC50 (Histone deacetylase 8): 341 µM
- Drug metabolism (MDA-MB-231 [13]): 171.8 ng/mL
- EC50 (Histone deacetylase): 0.35 µM
- Drug metabolism (HeLa [14]): 107 ng/mL
- Drug metabolism (MDA-MB-231 [15]): 268.5 ng/mL
- IC50 (NCI-H460): 0.43 µM
- Drug metabolism (HeLa [16]): 3.7 ng/mL
- Drug metabolism (HeLa [17]): 82.7 ng/mL
- Drug metabolism (HeLa [19]): 7.8 ng/mL
- IC50 (MCF7 [20]): 1.46 µM
- Drug metabolism (MDA-MB-231 [21]): 19.8 ng/mL
- Drug metabolism (MDA-MB-231 [22]): 27.7 ng/mL
- Drug uptake [23]: 51 ng/g
- Drug metabolism (HeLa [24]): 8.4 ng/mL
- Drug metabolism (HeLa [25]): 6.6 ng/mL
Compound: CC1(C)OB(c2ccc(CONC(=O)/C=C/c3cccc(S(=O)(=O)Nc4ccccc4)c3)cc2)OC1(C)C
- Activity (MCF7 [1]): 127 mm3
- Activity (MCF7 [4]): Active
- inhibition in vivo at 10 mg/kg (MCF7 [11]): 85.4%
- Activity (MCF-10A): Non-Toxic
- T/C (MCF7 [18]): 14.6%
